From ChEMBL document CHEMBL1153746, “Mansouramycins A-D, cytotoxic isoquinolinequinones from a marine streptomycete” (J Nat Prod, 2009)

Legend:
[1] = Cytotoxicity against human MEXF 462NL cells after 4 days by propidium iodide assay; type: functional, cell-based; details: 96 h
Summary of the method: (§1)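 Monolayer cell proliferation assay across a panel of up to 36 human tumour lines covering 14 solid tumour types. Lines came either from patient tumours grown as subcutaneous xenografts in NMRI nu/nu mice or from culture collections (ATCC, NCI, DSMZ). Potency is given as IC50.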

[2] = Cytotoxicity against human 514L cells after 4 days by propidium iodide assay; type: functional, cell-based; details: 96 h; summary of the method: as §1
[3] = Cytotoxicity against human BXF T24 cells after 4 days by propidium iodide assay; type: functional, cell-based; details: T-24, 96 h; summary of the method: as §1
SF-268 = assay: Cytotoxicity against human SF268 cells after 4 days by propidium iodide assay; type: functional, cell-based; details: SF-268, 96 h; summary of the method: as §1
[4] = Cytotoxicity against human 1619L cells after 4 days by propidium iodide assay; type: functional, cell-based; details: 96 h; summary of the method: as §1
[5] = Cytotoxicity against human LXFL 529L cells after 4 days by propidium iodide assay; type: functional, cell-based; details: 96 h; summary of the method: as §1
[6] = Cytotoxicity against human 498NL cells after 4 days by propidium iodide assay; type: functional, cell-based; details: 96 h; summary of the method: as §1
LNCaP = assay: Cytotoxicity against human LNCAP cells after 4 days by propidium iodide assay; type: functional, cell-based; details: 96 h; summary of the method: as §1
[7] = Cytotoxicity against human RXF 944L cells after 4 days by propidium iodide assay; type: functional, cell-based; details: 96 h; summary of the method: as §1
[8] = Cytotoxicity against human RXF 486L cells after 4 days by propidium iodide assay; type: functional, cell-based; details: 96 h; summary of the method: as §1
MCF7 = assay: Cytotoxicity against human MCF7 cells after 4 days by propidium iodide assay; type: functional, cell-based; details: MCF7, 96 h; summary of the method: as §1
HCT-116 = assay: Cytotoxicity against human HCT116 cells after 4 days by propidium iodide assay; type: functional, cell-based; details: HCT-116, 96 h; summary of the method: as §1
[9] = Cytotoxicity against human 1752L cells after 4 days by propidium iodide assay; type: functional, cell-based; details: 96 h; summary of the method: as §1
[10] = Cytotoxicity against human 899L cells after 4 days by propidium iodide assay; type: functional, cell-based; details: 96 h; summary of the method: as §1
[11] = Cytotoxicity against human GXF251L cells after 4 days by propidium iodide assay; type: functional, cell-based; details: GXF 251L, 96 h; summary of the method: as §1
OVCAR-3 = assay: Cytotoxicity against human OVCAR-3 cells after 4 days by propidium iodide assay; type: functional, cell-based; details: OVCAR-3, 96 h; summary of the method: as §1
[12] = Cytotoxicity against human 393NL cells after 4 days by propidium iodide assay; type: functional, cell-based; details: 96 h; summary of the method: as §1
NCI-H460 = assay: Cytotoxicity against human H460 cells after 4 days by propidium iodide assay; type: functional, cell-based; details: NCI-H460, 96 h; summary of the method: as §1
[13] = Cytotoxicity against human 394NL cells after 4 days by propidium iodide assay; type: functional, cell-based; details: 96 h; summary of the method: as §1
[14] = Cytotoxicity against human 536L cells after 4 days by propidium iodide assay; type: functional, cell-based; details: 96 h; summary of the method: as §1
PANC-1 = assay: Cytotoxicity against human PANC1 cells after 4 days by propidium iodide assay; type: functional, cell-based; details: PANC-1, 96 h; summary of the method: as §1
[15] = Cytotoxicity against human 520L cells after 4 days by propidium iodide assay; type: functional, cell-based; details: 96 h; summary of the method: as §1
[16] = Cytotoxicity against human 1781L cells after 4 days by propidium iodide assay; type: functional, cell-based; details: 96 h; summary of the method: as §1
DU-145 = assay: Cytotoxicity against human DU145 cells after 4 days by propidium iodide assay; type: functional, cell-based; details: DU-145, 96 h; summary of the method: as §1
CWR22R = assay: Cytotoxicity against human 22Rv1 cells after 4 days by propidium iodide assay; type: functional, cell-based; details: 22Rv1, 96 h; summary of the method: as §1
[17] = Cytotoxicity against human 629L cells after 4 days by propidium iodide assay; type: functional, cell-based; details: 96 h; summary of the method: as §1
[18] = Cytotoxicity against human 1657L cells after 4 days by propidium iodide assay; type: functional, cell-based; details: 96 h; summary of the method: as §1
[19] = Cytotoxicity against human 526L cells after 4 days by propidium iodide assay; type: functional, cell-based; details: 96 h; summary of the method: as §1
HT-29 = assay: Cytotoxicity against human HT-29 cells after 4 days by propidium iodide assay; type: functional, cell-based; details: HT-29, 96 h; summary of the method: as §1
[20] = Cytotoxicity against human MAXF 401NL cells after 4 days by propidium iodide assay; type: functional, cell-based; details: 96 h; summary of the method: as §1
[21] = Cytotoxicity against human PC3M cells after 4 days by propidium iodide assay; type: functional, cell-based; details: PC-3M, 96 h; summary of the method: as §1
[22] = Cytotoxicity against human UXF 1138L cells after 4 days by propidium iodide assay; type: functional, cell-based; details: 96 h; summary of the method: as §1
[23] = Cytotoxicity against human 1121L cells after 4 days by propidium iodide assay; type: functional, cell-based; details: 96 h; summary of the method: as §1
[24] = Cytotoxicity against human 289L cells after 4 days by propidium iodide assay; type: functional, cell-based; details: 96 h; summary of the method: as §1
[25] = Cytotoxicity against human 276L cells after 4 days by propidium iodide assay; type: functional, cell-based; details: 96 h; summary of the method: as §1
[26] = Cytotoxicity against human 1218L cells after 4 days by propidium iodide assay; type: functional, cell-based; details: 96 h; summary of the method: as §1
Candida albicans = assay: Antifungal activity against Candida albicans at […] by agar diffusion test; type: functional
Chlorella sorokiniana = assay: Antialgal activity against Chlorella sorokiniana at […] by agar diffusion test; type: functional
[27] = test system: Streptomyces viridochromogenes; assay: Antibacterial activity against Streptomyces viridochromogenes at […] by agar diffusion test; type: functional
Staphylococcus aureus = assay: Antibacterial activity against Staphylococcus aureus at […] by agar diffusion test; type: functional
Bacillus subtilis = assay: Antibacterial activity against Bacillus subtilis at […] by agar diffusion test; type: functional
Chlorella vulgaris = assay: Antialgal activity against Chlorella vulgaris at […] by agar diffusion test; type: functional
Escherichia coli = assay: Antibacterial activity against Escherichia coli at […] by agar diffusion test; type: functional
Desmodesmus subspicatus = assay: Antialgal activity against Scenedesmus subspicatus at […] by agar diffusion test; type: functional
Rhizomucor miehei = assay: Antifungal activity against Mucor miehei at […] by agar diffusion test; type: functional
[28] = in the assay text read “MTT assay” for “propidium iodide assay”

With `CNC1=CC(=O)c2cc(C(=O)OC)ncc2C1=O` the IC50 [1] was 0.179 µM, the IC50 [2] was 0.012 µM and the IC50 [3] was 0.008 µM. It also gave an IC50 (SF-268) of 0.008 µM, an IC50 [4] of 0.045 µM and an IC50 [5] of 0.089 µM. For the same molecule, the IC50 [6] was 0.13 µM, the IC50 (LNCaP) was 1.43 µM and the IC50 [7] was 0.02 µM. It also gave an IC50 [8] of 1.65 µM, an IC50 (MCF7) of 0.012 µM and an IC50 (HCT-116) of 0.114 µM. It also gave an IC50 [9] of 0.13 µM, an IC50 [10] of 0.134 µM and an IC50 [11] of 0.167 µM. For the same molecule, the IC50 (OVCAR-3) was 0.012 µM, the IC50 [12] was 0.122 µM and the IC50 (NCI-H460) was 0.134 µM. It also gave an IC50 [13] of 0.106 µM, an IC50 [14] of 0.146 µM and an IC50 (PANC-1) of 0.549 µM. The IC50 [15] was 0.012 µM, the IC50 [16] was 0.114 µM and the IC50 (DU-145) was 0.992 µM. It also gave an IC50 (CWR22R) of 0.671 µM, an IC50 [17] of 0.016 µM and an IC50 [18] of 0.061 µM. The IC50 [19] was 0.11 µM, the IC50 (HT-29) was 0.146 µM and the IC50 [20] was 0.195 µM. For the same molecule, the IC50 [21] was 0.215 µM, the IC50 [22] was 0.012 µM and the IC50 [23] was 0.15 µM. For the same molecule, the IC50 [24] was 0.13 µM, the IC50 [25] was 0.008 µM and the IC50 [26] was 0.134 µM.
For `CNC1=CC(=O)c2c(cnc(C)c2C)C1=O` [MANSOURAMYCIN A], the IC50 [1] was 49.9 µM, the IC50 [2] was 2.6 µM and the “diameter of the inhibition zone (DIZ)” value (Candida albicans) was 0 mm. The “diameter of the inhibition zone (DIZ)” value (Chlorella sorokiniana) was 17 mm, the IC50 [3] was 12.6 µM and the IC50 (SF-268) was 14.4 µM. For the same molecule, the IC50 [4, 28] was 13.2 µM, the “diameter of the inhibition zone (DIZ)” value [27] was 0 mm and the IC50 [5] was 12.4 µM. It also gave an IC50 [6] of 14.4 µM, an IC50 (LNCaP) of 21.7 µM and an IC50 [7] of 18.1 µM. For the same molecule, the IC50 [8] was 59.1 µM, the IC50 (MCF7) was 2.34 µM and the IC50 (HCT-116) was 9.11 µM. It also gave an IC50 [9] of 46.3 µM, an IC50 [10, 28] of 34.9 µM and an IC50 [11] of 31.9 µM. For the same molecule, the IC50 (OVCAR-3; [28]) was 32.3 µM, the “diameter of the inhibition zone (DIZ)” value (Staphylococcus aureus) was 12 mm and the IC50 [12] was 18.7 µM. The IC50 (NCI-H460) was 7.11 µM, the IC50 [13] was 15.6 µM and the IC50 [14] was 0.71 µM. For the same molecule, the IC50 (PANC-1) was 26.8 µM, the IC50 [15, 28] was 5.45 µM and the “diameter of the inhibition zone (DIZ)” value (Bacillus subtilis) was 10 mm. The “diameter of the inhibition zone (DIZ)” value (Chlorella vulgaris) was 22 mm, the IC50 [16] was 16.4 µM and the IC50 (DU-145) was 1.25 µM. The “diameter of the inhibition zone (DIZ)” value (Escherichia coli) was 10 mm, the IC50 (CWR22R) was 21.7 µM and the IC50 [17] was 4.1 µM. The IC50 [18, 28] was 26 µM, the “diameter of the inhibition zone (DIZ)” value (Desmodesmus subspicatus) was 25 mm and the “diameter of the inhibition zone (DIZ)” value (Rhizomucor miehei) was 0 mm. It also gave an IC50 [19] of 19 µM, an IC50 (HT-29) of 4.63 µM and an IC50 [20] of 47.8 µM. It also gave an IC50 [21] of 32.6 µM, an IC50 [22, 28] of 18 µM and an IC50 [23] of 27.1 µM. It also gave an IC50 [24] of 19.1 µM, an IC50 [25] of 2.44 µM and an IC50 [26] of 28.2 µM.
For `O=S(=O)(O)O.Oc1cccc2cccnc12` [QUINOSOL], the “diameter of the inhibition zone (DIZ)” value (Candida albicans) was 11 mm, the “diameter of the inhibition zone (DIZ)” value (Chlorella sorokiniana) was 28 mm and the “diameter of the inhibition zone (DIZ)” value [27] was 0 mm. The “diameter of the inhibition zone (DIZ)” value (Staphylococcus aureus) was 20 mm, the “diameter of the inhibition zone (DIZ)” value (Bacillus subtilis) was 15 mm and the “diameter of the inhibition zone (DIZ)” value (Chlorella vulgaris) was 25 mm. For the same molecule, the “diameter of the inhibition zone (DIZ)” value (Escherichia coli) was 15 mm, the “diameter of the inhibition zone (DIZ)” value (Desmodesmus subspicatus) was 27 mm and the “diameter of the inhibition zone (DIZ)” value (Rhizomucor miehei) was 30 mm.
